These results are taken from ChEMBL document CHEMBL1144727, “Fragment based design of new H4 receptor-ligands with anti-inflammatory properties in vivo” (J Med Chem, 2008).

Calls of active or inactive are those of the source. The calls are words filed in the database; no cut-off is given here.

One assay concerns the target Histamine H4 receptor (Homo sapiens, UniProt Q9H3N8). As to the kind of experiment: Displacement of [3H]histamine from human histamine H4 receptor expressed in HEK293T cells. It is filed as cell-based, HEK-293T.
For assay [1], the target named is Histamine H3 receptor (Homo sapiens) (UniProt Q9Y5N1). In words: Displacement of [3H]Nalpha-methyl-histamine from human histamine H3 receptor expressed in […] cells at 10 uM. The conditions noted are these: SK-N-MC. The format is cell-based. In a few lines:
(§1)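 Single-point radioligand displacement at the human receptor, performed externally, with ligand at 10 μM. Reported as % inhibition of radioligand binding, measured in duplicate.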

Assay [2] has as its system Rattus norvegicus. In words: Antiinflammatory activity in Wistar rat assessed as inhibition of carrageenan-induced paw edema at 30 mg/kg, sc after 2 hr. It is filed as functional, organism-based. Details: dose 30 mg/kg. In a few lines:
(§2)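 Male Wistar rats (180–200 g), fasted; paw inflammation induced by subplantar injection of 0.1 mL 1% carrageenan in carboxymethylcellulose into left hind paw. Compound or vehicle (DMSO solution, freshly prepared) given s.c. at 0.1 mL per 100 g immediately before carrageenan. Paw volume by plethysmometer before injection and at 2, 4, 6 h; edema as % increase over preinjection value (=100). n = 6 per group.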

Assay [3] deals with Histamine H2 receptor (Homo sapiens) (UniProt P25021). As to the kind of experiment: Displacement of [3H]aminopotentidine from human histamine H2 receptor expressed in COS7 cells at 10 uM. The format is cell-based. Particulars: COS-7. In a few lines:
as §1

Assay [4] concerns the target T1, Histamine H1 receptor (Homo sapiens, UniProt P35367). In words: Displacement of [3H]mepyramine from human histamine H1 receptor expressed in NIH3T3 cells. It is filed as cell-based.
Assay [5] deals with T1, Histamine H1 receptor. As to the kind of experiment: Displacement of [3H]mepyramine from human histamine H1 receptor expressed in NIH3T3 cells at 10 uM. It is filed as cell-based. In a few lines: as §1
The test system of assay [6] is Rattus norvegicus. As to the kind of experiment: Antiinflammatory activity in Wistar rat assessed as inhibition of carrageenan-induced paw edema at 10 mg/kg, sc after 2 hrs. It is filed as functional, organism-based. Details: dose 10 mg/kg. In short, it runs like this:
as §2

Assay [7] has as its system Rattus norvegicus. As to the kind of experiment: Antiinflammatory activity in Wistar rat assessed as inhibition of carrageenan-induced paw edema at 10 mg/kg, sc after 6 hrs. Details: dose 10 mg/kg. The format is functional, organism-based. In a few lines: as §2

Chain of Histamine H4 receptor (Q9H3N8 whole entry): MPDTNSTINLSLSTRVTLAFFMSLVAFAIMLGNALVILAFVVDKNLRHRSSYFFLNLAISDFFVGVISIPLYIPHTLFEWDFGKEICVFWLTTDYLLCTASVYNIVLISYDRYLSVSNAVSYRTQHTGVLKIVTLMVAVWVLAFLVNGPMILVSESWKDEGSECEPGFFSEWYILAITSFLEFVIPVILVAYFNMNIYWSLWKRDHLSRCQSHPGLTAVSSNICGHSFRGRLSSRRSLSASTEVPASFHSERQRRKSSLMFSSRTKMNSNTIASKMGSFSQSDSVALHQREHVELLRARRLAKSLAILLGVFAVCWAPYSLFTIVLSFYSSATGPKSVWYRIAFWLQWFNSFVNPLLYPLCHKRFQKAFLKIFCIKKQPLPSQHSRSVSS
T1 sequence (P35367 whole entry): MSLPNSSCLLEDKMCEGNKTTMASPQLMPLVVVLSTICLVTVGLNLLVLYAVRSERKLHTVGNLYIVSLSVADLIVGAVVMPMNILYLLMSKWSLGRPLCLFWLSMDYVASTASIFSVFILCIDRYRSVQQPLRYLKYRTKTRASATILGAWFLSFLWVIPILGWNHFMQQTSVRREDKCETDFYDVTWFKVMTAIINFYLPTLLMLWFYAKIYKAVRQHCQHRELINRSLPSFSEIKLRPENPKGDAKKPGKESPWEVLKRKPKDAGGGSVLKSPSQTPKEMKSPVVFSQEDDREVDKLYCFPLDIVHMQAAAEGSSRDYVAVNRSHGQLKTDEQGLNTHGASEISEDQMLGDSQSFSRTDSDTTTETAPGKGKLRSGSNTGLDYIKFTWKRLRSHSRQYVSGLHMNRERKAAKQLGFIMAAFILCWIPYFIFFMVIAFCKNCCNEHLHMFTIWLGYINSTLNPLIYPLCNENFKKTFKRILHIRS
Chain of Histamine H2 receptor (Homo sapiens) (P25021 whole entry): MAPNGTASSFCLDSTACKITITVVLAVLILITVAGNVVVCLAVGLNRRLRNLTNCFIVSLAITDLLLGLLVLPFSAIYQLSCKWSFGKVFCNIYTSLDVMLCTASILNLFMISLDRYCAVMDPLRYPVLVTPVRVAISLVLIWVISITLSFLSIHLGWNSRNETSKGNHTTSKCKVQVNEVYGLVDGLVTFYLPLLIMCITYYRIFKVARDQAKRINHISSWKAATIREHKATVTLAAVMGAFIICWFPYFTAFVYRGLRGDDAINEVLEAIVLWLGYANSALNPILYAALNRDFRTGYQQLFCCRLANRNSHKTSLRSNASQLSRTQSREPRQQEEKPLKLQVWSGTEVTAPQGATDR
Chain of Histamine H3 receptor (Homo sapiens) (Q9Y5N1 whole entry): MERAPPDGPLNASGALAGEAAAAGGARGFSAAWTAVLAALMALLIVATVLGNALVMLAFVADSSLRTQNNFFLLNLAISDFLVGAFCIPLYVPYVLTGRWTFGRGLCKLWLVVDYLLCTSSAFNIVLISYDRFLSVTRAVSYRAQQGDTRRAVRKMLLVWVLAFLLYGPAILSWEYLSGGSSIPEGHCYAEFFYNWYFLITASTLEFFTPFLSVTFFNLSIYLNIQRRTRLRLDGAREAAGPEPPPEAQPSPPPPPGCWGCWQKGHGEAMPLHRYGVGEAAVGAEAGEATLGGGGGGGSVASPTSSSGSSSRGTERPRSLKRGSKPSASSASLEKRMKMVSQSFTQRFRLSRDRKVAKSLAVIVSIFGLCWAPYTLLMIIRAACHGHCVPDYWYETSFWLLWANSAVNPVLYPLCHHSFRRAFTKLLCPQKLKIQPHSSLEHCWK

At Histamine H4 receptor, `CN1CCN(c2cnc3ccccc3n2)CC1` gave a Ki of 891 nM.
At Histamine H4 receptor, `CCN1CCN(c2nc3ccccc3nc2Cc2ccccc2)CC1` gave a Ki of 2690 nM.
For the molecule `CN1CCN(c2nc3ccccc3nc2OCc2ccc(Cl)cc2)CC1`, the Ki at Histamine H4 receptor was 2290 nM.
Regarding `CN1CCN(c2nc3ccccc3[nH]c2=O)CC1`, at Histamine H4 receptor, the Ki is 61.7 nM. Compared with the last molecule, the Ki is about 37-fold lower.
On to `COc1ccc(Oc2nc3ccccc3nc2N2CCN(C)CC2)cc1`, for which, on Histamine H4 receptor, the Ki was 2340 nM.
Regarding `COc1nc2cc(Cl)c(Cl)cc2nc1N1CCN(C)CC1`, at Histamine H4 receptor, the Ki is 57.5 nM.
Molecule `CN1CCN(c2nc3ccccc3nc2-c2ccccc2)CC1` gave a Ki at Histamine H4 receptor of 10200 nM.
Still for that read-out and setting: for `CC(C)COc1nc2ccccc2nc1N1CCN(C)CC1` the value was 5750 nM; for `CN1CCN(c2nc3ccccc3nc2Oc2ccc(Cl)cc2)CC1`, 2340 nM; for `CN1CCN(c2nc3ccccc3nc2C(F)(F)F)CC1`, 2510 nM.
For the molecule `Cc1ccc(Oc2nc3ccccc3nc2N2CCN(C)CC2)cc1`, the Ki on Histamine H4 receptor was 2190 nM.
As to `CN1CCN(c2nc3ccccc3nc2OCCCCc2ccccc2)CC1`, the affinity on Histamine H4 receptor, expressed as Ki, was 2950 nM.
`CN1CCN(c2nc3ccccc3nc2Oc2ccccc2)CC1` gave a Ki on Histamine H4 receptor of 324 nM.
On to `CN1CCN(c2nc3ccccc3nc2OC2CCCCC2)CC1`, for which, on Histamine H4 receptor, the Ki was 13200 nM. This Ki is about 41-fold higher than that of the molecule before.
For `COc1ccc(COc2nc3ccccc3nc2N2CCN(C)CC2)cc1`, the affinity at Histamine H4 receptor corresponds to a Ki of 708 nM. Against the preceding molecule, the Ki is about 19-fold lower.
At Histamine H4 receptor, `CN1CCN(c2nc3ccccc3nc2OCc2cccc(Cl)c2)CC1` had a Ki of 269 nM.
`COc1nc2ccccc2nc1N1CCN(C)CC1` had a Ki at Histamine H4 receptor of 339 nM.
The same measure, in the same setting: to `CN1CCN(c2nc3ccccc3nc2Oc2cccc(N(C)C)c2)CC1` belongs 1550 nM; to `CN1CCN(c2nc3ccccc3nc2Oc2ccc(Cl)c(Cl)c2)CC1`, 1700 nM.
As for `CN1CCN(c2nccc3ccccc23)CC1`, the Ki on Histamine H4 receptor is 20400 nM.
`CN1CCN(c2nc3ccccc3nc2OCc2ccccc2)CC1` gave a Ki on Histamine H4 receptor of 295 nM. This Ki is about 69-fold lower than that of the molecule before.
The molecule `Cc1cccc(Oc2nc3ccccc3nc2N2CCN(C)CC2)c1` gave a Ki on Histamine H4 receptor of 575 nM.
For `Cc1nc2cc(Cl)c(Cl)cc2nc1N1CCN(C)CC1`, on Histamine H4 receptor, the Ki was 63.1 nM.
The same measure, in the same setting: to `CN1CCCN(c2nc3cc(Cl)ccc3[nH]c2=O)CC1` belongs 977 nM.
The same measure, in the same setting: for `Cc1ccc(COc2nc3ccccc3nc2N2CCN(C)CC2)cc1` the value was 1380 nM.
As for `CN1CCN(c2ccc3ccccc3n2)CC1`, at Histamine H4 receptor, the Ki is 6920 nM. This Ki is about 5-fold higher than that of the molecule before.
On Histamine H4 receptor, `CN1CCN(c2nc3ccccc3nc2Cl)CC1` showed an inhibitory constant (Ki) of 229 nM.
Same read-out and setting: for `CN1CCN(c2cnc3cc(Cl)ccc3n2)CC1` the value was 91.2 nM; for `COc1nc2cc(Cl)ccc2nc1N1CCN(C)CC1`, 26.3 nM; for `Cc1nc2ccccc2nc1N1CCN(C)CC1`, 200 nM.
On the same count and under the same terms, for `CN(C)CCCOc1nc2ccccc2nc1N1CCN(C)CC1` the value was 3980 nM; for `CN1CCN(c2ccc3cc(Cl)ccc3n2)CC1`, 589 nM.
The molecule `CN1CCN(c2nc3ccccc3nc2OCc2cccnc2)CC1` gave a Ki at Histamine H4 receptor of 2950 nM. This Ki lies about 5-fold higher than the previous one.
At Histamine H4 receptor, `CN1CCN(c2nc3cc(Cl)c(Cl)cc3nc2Oc2ccccc2)CC1` had a Ki of 1170 nM.
`CN1CCN(c2nc3ccccc3nc2Cc2ccccc2)CC1`: the values for the Ki at Histamine H4 receptor and at Histamine H1 receptor [4] were 39.8 nM and 741 nM, respectively. The inhibition was 26% in assay [1], 62% in assay [3] and 86% at Histamine H1 receptor [5]. Besides, in the assay with Rattus norvegicus [2], the result was Active.
Consider `CN1CCN(c2nc3ccccc3nc2Oc2ccc(F)cc2)CC1`, for which the Ki on Histamine H4 receptor was 1580 nM.
The molecule `CN1CCN(c2nc3cc(Cl)ccc3[nH]c2=O)CC1` showed a Ki at Histamine H4 receptor of 11.7 nM.
`CN1CCN(c2nc3ccccc3nc2Oc2cccnc2)CC1` gave a Ki at Histamine H4 receptor of 1290 nM.
The molecule `CN1CCN(c2nc3cc(Cl)c(Cl)cc3nc2CCc2ccccc2)CC1` gave a Ki on Histamine H4 receptor of 3980 nM.
On Histamine H4 receptor, `CN1CCN(c2nc3ccccc3nc2NCc2ccccc2)CC1` gave a Ki of 7410 nM. Against the preceding molecule, the Ki is about 1.9-fold higher.
As to `CN1CCN(c2nc3ccccc3nc2OCc2ccccn2)CC1`, the Ki at Histamine H4 receptor was 468 nM. Compared with the last molecule, the Ki is about 16-fold lower.
`CCOc1nc2ccccc2nc1N1CCN(C)CC1` gave a Ki at Histamine H4 receptor of 229 nM.
`CN1CCN(c2nc3cc(Cl)c(Cl)cc3[nH]c2=O)CC1` showed a Ki at Histamine H4 receptor of 5.62 nM. For the same molecule, the inhibition in assay [1] was found to be 64%; in assay [3], 42%; at Histamine H1 receptor [5], 7%. The result with Rattus norvegicus [6] and in the assay with Rattus norvegicus [7] was Active.
As to `CN1CCN(c2nc3ccccc3nc2Sc2ccccc2)CC1`, on Histamine H4 receptor, the Ki is 363 nM.
At Histamine H4 receptor, `CN1CCN(c2nc3ccccc3nc2OCCc2ccccc2)CC1` showed a Ki of 479 nM.
In turn, `CN1CCN(c2nc3ccccc3nc2OCc2ccncc2)CC1` gave a Ki on Histamine H4 receptor of 4370 nM.
